Data published in ChEMBL document CHEMBL1121573, “2-(Aminomethyl)phenols, a new class of saluretic agents. 1. Effects of nuclear substitution” (J Med Chem, 1980).

Key:
Rattus norvegicus [1] = test: Maximum fall in mean arterial blood pressure was measured in SH rats when compound was administered at 3.75 mg/kg perorally; assay type: functional; conditions: route oral
[2] = Compound administered orally at a dose of 5 mg/kg was evaluated for salidiuretic activity measured as sodium ion excretion in Rat; assay type: organism-based; set-up: dose 5 mg/kg; conditions: Urine
In short: (§1)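 Female Charles-River rats (150–170 g), overnight on sugar diet with water ad libitum. Compound dissolved in DMF, diluted with water containing Tween 80 (final 4% DMF), given po in 5.0 mL; concurrent vehicle placebo. Three rats per metabolism cage; 0–5 h urine analysed for Na+, K+, Cl-. Values: mequiv × 100 per cage, geometric means of three cages per dose; scored 0–6 by Na+.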

Rattus norvegicus [3] = test: Maximum fall in mean arterial blood pressure was measured in SH rats when compound was administered at 7.5 mg/kg perorally; assay type: functional; conditions: route oral
Canis familiaris [4] = test: Salidiuretic activity in dog following i.v. dosing at 5 mg/kg; assay type: functional, Canis lupus familiaris, Urine; set-up: unit not given beside the values; conditions: route intravenous
In short: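 Conditioned female mongrel dogs, postabsorptive, got a 500 mL oral water load 1 h before pentobarbital anesthesia (30 mg/kg iv). After replicate 15-min control collections, compound was given as an iv stat injection.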

Canis familiaris [5] = test: Oral diuretic activity was evaluated by measuring K+ excretion in dog at 10 mg/kg after ip administration (0-6 hr); assay type: ADME, organism-based, Canis lupus familiaris, Urine; set-up: dose 10 mg/kg, route intraperitoneal; conditions: in vivo
In short: (§2)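 Spontaneous urine was pooled with bladder urine collected by catheterization at 6 h. Volume was measured and Na+, K+ and Cl− were determined by standard methods. Values are geometric means.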

Rattus norvegicus [6] = test: Oral diuretic activity was evaluated by measuring Na+ excretion in Rat at 9 mg/kg after […] (0-5 hr); assay type: ADME, organism-based, Urine; set-up: dose 9 mg/kg; conditions: in vivo, ip
In short: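 Female Charles-River rats (150–170 g) were kept overnight on a sugar diet with water ad libitum. Compound was dissolved in DMF, then diluted with water containing Tween 80 (3 drops/100 mL) to a final 4% DMF, and given po in 5.0 mL. Rats were housed three per metabolism cage. Urine from 0–5 h was analysed for Na+, K+ and Cl−, with concurrent placebo controls. Values are mequiv × 100 per cage, geometric mean of three cages per dose.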

[7] = Evaluated for salidiuretic activity measured as sodium ion excretion in Rat, administered orally at a dose of 16.5 mg/kg; assay type: organism-based; set-up: dose 16.5 mg/kg; conditions: Urine; in short: as §1
Rattus norvegicus [8] = test: Oral diuretic activity was evaluated by measuring K+ excretion in Rat at 9 mg/kg […] (0-5 hr); assay type: ADME, organism-based, Urine; set-up: dose 9 mg/kg
In short: (§3)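 Female Charles-River rats (150–170 g) were kept overnight on a sugar diet with water ad libitum. Test substance was dissolved in DMF and diluted with water containing Tween 80 to a final 4% DMF vehicle, then given po in 5.0 mL. Rats were housed three per metabolism cage, and 0–5 h urine was assayed for Na⁺, K⁺ and Cl⁻ alongside concurrent placebo groups. Values are mequiv × 100 per cage, geometric means of three cages per dose.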

Rattus norvegicus [9] = test: Oral diuretic activity was evaluated by measuring Cl- excretion in Rat at 81 mg/kg after po administration (0-5 hr); conditions: in vivo
Canis familiaris [10] = test: Oral diuretic activity was evaluated by measuring K+ excretion in dog at 5 mg/kg after ip administration (0-6 hr); assay type: ADME, organism-based, Canis lupus familiaris, Urine; set-up: dose 5 mg/kg, route intraperitoneal; conditions: in vivo; in short: as §2
Canis familiaris [11] = test: Oral diuretic activity was evaluated by measuring Na+ excretion in dog at 1 mg/kg after ip administration (0-6 hr); assay type: ADME, organism-based, Canis lupus familiaris, Urine; set-up: dose 1 mg/kg, route intraperitoneal; conditions: in vivo; in short: as §2
Canis familiaris [12] = test: Oral diuretic activity was evaluated by measuring K+ excretion in dog at 1 mg/kg after ip administration (0-6 hr); assay type: ADME, organism-based, Canis lupus familiaris, Urine; set-up: dose 1 mg/kg, route intraperitoneal; conditions: in vivo; in short: as §2
Canis familiaris [13] = test: Oral diuretic activity was evaluated by measuring Cl- excretion in dog at 10 mg/kg after […] (0-6 hr); assay type: ADME, organism-based, Canis lupus familiaris, Urine; set-up: dose 10 mg/kg, route intraperitoneal; conditions: in vivo
Rattus norvegicus [14] = test: Compound administered orally at a dose of 81 mg/kg was evaluated for salidiuretic activity measured as sodium ion excretion in Rat; assay type: ADME, organism-based, Urine; set-up: dose 81 mg/kg, route oral; conditions: in vivo, po; in short: as §1
Rattus norvegicus [15] = test: Oral diuretic activity was evaluated by measuring K+ excretion in Rat at 81 mg/kg after […] (0-5 hr); assay type: ADME, organism-based, Urine; set-up: dose 81 mg/kg; in short: as §3
Rattus norvegicus [16] = test: Oral diuretic activity was evaluated by measuring Na+ excretion in Rat at 81 mg/kg […] (0-5 hr); assay type: ADME, organism-based, Urine; set-up: dose 81 mg/kg; conditions: in vivo
Canis familiaris [17] = test: Oral diuretic activity was evaluated by measuring Na+ excretion in dog at 5 mg/kg after ip administration (0-6 hr); assay type: ADME, organism-based, Canis lupus familiaris, Urine; set-up: dose 5 mg/kg, route intraperitoneal; conditions: in vivo; in short: as §2
Canis familiaris [18] = test: Oral diuretic activity was evaluated by measuring Na+ excretion in dog at 10 mg/kg after ip administration (0-6 hr); assay type: ADME, organism-based, Canis lupus familiaris, Urine; set-up: dose 10 mg/kg, route intraperitoneal; conditions: in vivo; in short: as §2
Rattus norvegicus [19] = test: Oral diuretic activity was evaluated by measuring Cl- excretion in Rat at 27 mg/kg […] (0-5 hr); assay type: ADME, organism-based, Urine; set-up: dose 27 mg/kg; conditions: in vivo
Canis familiaris [20] = test: Oral diuretic activity was evaluated by measuring Cl- excretion in dog at 5 mg/kg after […] (0-6 hr); assay type: ADME, organism-based, Canis lupus familiaris, Urine; set-up: dose 5 mg/kg, route intraperitoneal; conditions: in vivo
Rattus norvegicus [21] = test: Evaluated for salidiuretic activity measured as sodium ion excretion in Rat, administered orally at a dose of 50 mg/kg; assay type: functional, Urine; set-up: unit not given beside the values; conditions: route oral; in short: as §1
Rattus norvegicus [22] = test: Oral diuretic activity was evaluated by measuring Cl- excretion in Rat at 9 mg/kg […] (0-5 hr); assay type: ADME, organism-based, Urine; set-up: dose 9 mg/kg; conditions: in vivo; in short: as §3
Rattus norvegicus [23] = test: Maximum fall in mean arterial blood pressure was measured in SH rats when compound was administered at 30 mg/kg perorally; assay type: functional; conditions: route oral
Rattus norvegicus [24] = test: Oral diuretic activity was evaluated by measuring K+ excretion in Rat at 27 mg/kg […] (0-5 hr); assay type: ADME, organism-based, Urine; set-up: dose 27 mg/kg; in short: as §3

- Diuretic activity (Canis familiaris [5]): 8.4
- Diuretic activity (Rattus norvegicus [6]): 0.07
- Diuretic activity (Rattus norvegicus [8]): 0.14
- Diuretic activity (Rattus norvegicus [9]): 3.7
- Diuretic activity (Canis familiaris [10]): 7.3
- Diuretic activity (Canis familiaris [11]): 11.4
- Diuretic activity (Canis familiaris [12]): 4.1
- Diuretic activity (Canis familiaris [13]): 43.8
- Diuretic activity (Rattus norvegicus [14]): 2.9
- Diuretic activity (Rattus norvegicus [15]): 0.77
- Diuretic activity (Rattus norvegicus [16]): 2.44
- Diuretic activity (Canis familiaris [17]): 28.2
- Diuretic activity (Canis familiaris [18]): 35
- Diuretic activity (Rattus norvegicus [19]): 2.13
- Diuretic activity (Canis familiaris [20]): 37
- Diuretic activity (Rattus norvegicus [22]): 0.22
- Diuretic activity (Rattus norvegicus [24]): 0.55
SMILES: NS(=O)(=O)c1cc(C(=O)O)c(NCc2ccco2)cc1Cl [FUROSEMIDE]
- MAP (Rattus norvegicus [1]): 12 mmHg
- Diuretic activity [2]: 0.5
- MAP (Rattus norvegicus [3]): 10 mmHg
- Diuretic activity (Canis familiaris [4]): 250
- Diuretic activity [7]: 1.4
- Diuretic activity (Rattus norvegicus [21]): 2.4
- MAP (Rattus norvegicus [23]): 12 mmHg
